From PubChem BioAssay
A selection: hits, their analogues and other compounds. The true share with any hit is near 2.3%.
TRPC4 potent: allosteric potentiators of mouse TRPC4 channel. Q9QUQ5. HEK293 TRPC4beta/mu-opioid, DAMGO EC20, Fluo-4 Ca2+ flux; stronger effect = higher value. B-score at 10 µM. 0.42% of 310,000 active;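 active = B-score of calcium response area above 5 SD of library B-scores, with initial fluorescence ratio within 5 SD of library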
TRPC6 activator: activators of mouse TRPC6 channel; Q61143; HEK293-TRPC6 membrane potential dye fluorescence; stronger effect = higher value; B-score at 10 µM; 0.13% of 310,000 active;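 active = B-score of the integrated fluorescence ratio above library mean plus 3 SD, and starting fluorescence ratio within library mean plus 5 SD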;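 also: higher score means more depolarization so channel activation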
TRPC4 agonist: activators of mouse TRPC4 channel; 0.49% of 310,000 active; B-score at 10 µM; Q9QUQ5; HEK293 TRPC4beta/mu-opioid, Fluo4 calcium fluorescence; stronger effect = higher value; AID 2237;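 active = B-score above 5 SD of library B-scores, and initial fluorescence ratio not above library mean plus 5 SD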;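 also: positive B-score marks a calcium rise read as TRPC4 activation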
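Assay system: HEK293 stable line with TRPC4beta plus mu-opioid receptor. Times: dye 45 min RT, read 110 s. Measured by: kinetic Fluo4 calcium fluorescence. Measure: B score of integrated ratio. Controls: assay buffer as low control, maximal DAMGO as high control.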
TRPC4 block: blocks the mouse TRPC4 cation channel; 0.39% of 300,000 active; B-score at 10 µM; HEK293 TRPC4beta/mu-opioid, DAMGO-evoked Fluo4 calcium flux; stronger effect = lower value; Q9QUQ5;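 active = B-score over 3 SD under the library average, no early fluorescence shift, positive overall ratio signal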
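Test system – stable TRPC4beta/mu-opioid receptor HEK293 cells · Probe or stimulus – DAMGO, a submaximal dose followed by a maximal one · Dosing – one concentration per compound · Signal – Fluo4 calcium fluorescence by kinetic imaging, 5 s 1 Hz baseline · Evaluation – per-well B score of integrated baseline-normalized Fluo4 ratio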
FID counter: counter-screen for HCV NS3 helicase inhibitors: DNA intercalator displacement; 0.17% of 290,000 active; DNA fluorescent intercalator displacement, fluorescence; inhibition, % at 7.9 µM; in the data active = inhibition above about 37%;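 also: higher means more ethidium bromide displaced from hairpin DNA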
TRPC6 inh: mouse TRPC6 channel inhibition; HEK293-TRPC6, membrane potential dye, ACh-evoked depolarization; stronger effect = lower value; B-score at 10 µM; 1.1% of 310,000 active; AID 2553;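 active = B-score under library mean minus 3 SD, initial fluorescence not abnormally high, positive integrated signal ratio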;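 also: B-score derived from integrated fluorescence ratio over the kinetic read; more negative B-score means stronger inhibition of depolarization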
TRPC4 spec 2: second check of whether TRPC6 inhibitors also affect mouse TRPC4. shares compounds with TRPC6 inh. HEK293 TRPC4/MOR, membrane potential dye fluorescence; channel activated by saturating DAMGO dose. inhibition, % at 10 µM. 42% of 920 active. AID 2776;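 active = compounds whose fluorescence signal differed from control wells by over 3 SD, either direction, in both duplicate plates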
TRPC4 spec: tests whether TRPC6 inhibitors also affect mouse TRPC4; HEK293 TRPC4/mu-opioid, membrane potential fluorescence; activity change, negative = inhibition, % at 10 µM; 61% of 920 active; shares compounds with TRPC6 inh;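 active = rise or fall in signal beyond 3 SD of buffer-only wells in both replicate plates, either sign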;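 also: integrated kinetic ratio of fluorescence range over baseline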
HEK293 MPD ctr 2-1: second check of TRPC6 inhibitor effects in parental HEK293 cells; parental HEK293 membrane potential dye fluorescence; maximal acetylcholine challenge after compound addition; 31% of 920 active; signal change vs control, % at 10 µM; AID 2779; shares compounds with TRPC6 inh;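 active = membrane potential signal moving either way by over 3 SD of the maximum-effect control, in both duplicate plates, meaning non-specific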
HEK293 MPD ctr-1: checks TRPC6 inhibitor effects in parental HEK293 cells; shares compounds with TRPC6 inh; parental HEK293 membrane potential dye fluorescence; membrane potential signal change, % at 10 µM; 60% of 920 active;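 active = membrane potential signal shifting up or down by more than 3 SD of buffer-only wells, on both duplicate plates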
HEK293 MPD ctr-2: counter-screen for TRPC6 modulators: effect in parental HEK293 cells | shares compounds with TRPC6 inh | membrane potential dye fluorescence | membrane potential signal change, % at 10 µM | 51% of 2,400 active;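 active = membrane potential signal moves up or down beyond 5 SD from buffer-only wells, on both duplicate plates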
HEK293 MPD ctr 2-2: parental HEK293 nonspecific activity of TRPC6 modulators, second screen | 14% of 2,400 active | membrane potential dye fluorescence; after compound, maximal acetylcholine stimulation | inhibition, % at 10 µM | shares compounds with TRPC6 inh | AID 488926;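 active = membrane potential signal drops by more than 5 SD from the mean control signal, in both duplicate plates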
TRPC4 ctr mod: tests whether TRPC6 modulators also affect mouse TRPC4. shares compounds with TRPC6 inh. HEK293 TRPC4/mu-opioid, membrane potential fluorescence. percent change from control (negative = decrease, positive = increase), % at 10 µM. 69% of 2,400 active. AID 488927;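 active = membrane potential signal moved up or down beyond 5 SD of buffer control wells, in both duplicate plates, actives on both sides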
TRPC4/MOR inh 2: mouse TRPC4 off-target activity of TRPC6 modulators, second screen | 55% of 2,400 active | shares compounds with TRPC6 inh | HEK293 TRPC4/mu-opioid, membrane potential dye fluorescence; stimulated with maximal-effect DAMGO | inhibition, % at 10 µM;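 active = drop in membrane potential signal beyond 5 SD of the control wells in both duplicate plates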;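 also: TRPC4 counter screen for TRPC6 hits run under conditions tuned for TRPC6 not TRPC4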
TRPC6 block conf: confirmation of mouse TRPC6 inhibitors. shares compounds with TRPC6 inh. HEK293-TRPC6, membrane potential dye, ACh-evoked depolarization. inhibition, % at 10 µM. 43% of 3,300 active. AID 488960;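 active = fluorescence ratio falls more than 5 SD below the full-stimulation control mean, in both duplicate runs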;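 also: integrated fluorescence ratio of peak minus minimum over baseline after agonist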
TRPC6 act conf: mouse TRPC6 activator confirmation; shares compounds with TRPC6 inh; HEK293-TRPC6 membrane potential dye fluorescence, FDSS; activation, % at 10 µM; 11% of 2,800 active; AID 488961;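 active = ratio signal rise beyond 5 SD above unstimulated control wells' mean, seen in both duplicate runs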
A number is an active result; – = inactive; · = not tested or not shown.

SMILES	TRPC4 potent	TRPC6 activator	TRPC4 agonist	TRPC4 block	FID counter	TRPC6 inh	HEK293 MPD ctr-2	HEK293 MPD ctr 2-2	TRPC4 ctr mod	TRPC4/MOR inh 2	TRPC6 block conf	TRPC6 act conf	others
Cc1nc2scc(C)n2c(=O)c1S(=O)(=O)NCc1ccc(F)cc1	–	–	–	–	–	–	·	·	·	·	·	·
COc1cccc(C(=O)OC2CCN(C)CC2)c1	–	–	–	–	–	–	·	·	·	·	·	·
NC1=NC(=Nc2ccccc2)c2ccccc21	–	–	–	–	–	–	·	·	·	·	·	·
CCOC(=O)c1c[nH]c2c(Cl)ccc(Cl)c2c1=O	–	–	–	–	–	-6.06	-324.5%	–	-39.0%	43.0%	–	–
COc1cc(/C=C(\C#N)C(=O)c2c[nH]c3ccccc23)cc(OC)c1O	–	24	–	–	–	–	256%	–	72%	–	–	88%
CCC1(CC)NC(=O)N(CC(=O)OC(C)C(=O)Nc2ccccc2OC)C1=O (configuration not stated)	–	–	–	–	·	–	·	·	·	·	·	·
O=C(NCC1CCN(c2ccc(S(=O)(=O)N3CCOCC3)cc2)CC1)Nc1ccccc1	–	–	–	–	–	–	·	·	·	·	·	·
CC(CN1CCCCC1)OC(=O)COc1ccc(Br)cc1 (configuration not stated)	–	–	–	–	–	–	·	·	·	·	·	·
COc1cccc(C(=O)C2CCCN(Cc3cccn3-c3ccccn3)C2)c1 (configuration not stated)	–	–	–	-7	–	-5.9	146%	–	14%	84%	60%	·
CN1CCN(c2ccc(Cl)cc2NC(=O)c2cccc(S(=O)(=O)N(C)C)c2)CC1	–	–	–	–	–	-5.3	–	–	–	34%	–	–
CN(C(=O)COC(=O)/C=C/c1ccc(C(F)(F)F)cc1)c1c(N)n(Cc2ccccc2)c(=O)[nH]c1=O	–	–	–	–	·	–	·	·	·	·	·	·
O=C(OCC(=O)N1CCCc2ccccc21)c1ccc(C(F)(F)F)cc1	–	–	–	–	·	–	·	·	·	·	·	·
COc1cc(NC(=O)CSc2nc(C3CC3)nc3ccccc23)cc(OC)c1	–	–	–	–	–	–	·	·	·	·	·	·
Cc1cccc2c(C(=O)O)c3cccc(C)c3nc12	–	–	–	–	·	–	·	·	·	·	·	·
Cc1ccsc1C(=O)C1CCCN(Cc2cccn2-c2ccc(Cl)cn2)C1 (configuration not stated)	–	–	–	–	–	-6	–	–	–	90%	54%	·
CCOC(=O)c1ccc(NC(=S)N2CCC(O)CC2)cc1	–	–	–	–	–	–	·	·	·	·	·	·
